# Measurements taken from ChEMBL document CHEMBL1153758, “Synthesis and anti-osteoporotic evaluation of certain 3-amino-2-hydroxypropoxyisoflavone derivatives” (Eur J Med Chem, 2009).
# The source made the active and inactive calls. The rule behind the calls is not given here.
# Tests used:
# MADS = test: Osteogenic effect on human MADS cells assessed as extracellular matrix calcification at 10 uM after 13 days by using alizarin red S dye; format: functional, cell-based
# Summary of the method: (§1)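 Cells were induced in osteo-induction medium (low-glucose DMEM, 10% FBS, 0.1 µM dexamethasone, 10 mM β-glycerophosphate, 100 µM L-ascorbic 2-phosphate) for 7–14 days. Compounds were added at a final 10 µM from 10 mM DMSO stocks (0.1% DMSO), with DMSO-matched controls.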
# [1] = Selectivity ratio for osteogenic effect of 3-(3,4-dimethoxyphenyl)-7-(oxiran-2-ylmethoxy)-4H-chromen-4-one on MC3T3-E1 cells to osteogenic effect of ipriflavone on MC3T3-E1 cells; format: functional, Mus musculus
# [2] = Cytotoxicity against mouse D1 cells at 10 uM after 3 days by MTT assay; format: cell-based; settings: d1, 72 h
# Summary of the method: (§2)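 Compounds came from 10 mM DMSO stocks, diluted fresh in medium to a final 10 µM (0.1% DMSO), with vehicle-matched DMSO controls. After treatment, MTT ([…] in PBS) was added for 4 h. Formazan was then dissolved in DMSO for 0.5 h and read at 570 nm, expressed as % of control.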
# D1 = test: Osteogenic effect on mouse D1 cells assessed as extracellular matrix calcification at 10 uM after 7 days by using alizarin red S dye; format: functional, cell-based; summary of the method: as §1
# [3] = system: adipose-derived stem cells (Homo sapiens); test: Cytotoxicity against human adipose-derived stem cells assessed as decrease in cell viability; settings: hADSC
# RAW264.7 [4] = test: Antiosteoporotic activity in mouse RAW264.7 cells assessed as inhibition of RANKL-stimulated osteoclastogenesis by TRAP assay; format: functional, cell-based; settings: for EC50: read-out: ED50 (the source's name)
# Summary of the method: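 RAW 264.7 cells were seeded at 10^3 cells per well with 100 ng/mL RANKL and cultured 5 days at 37 °C in 5% CO2, with fresh RANKL-containing medium added on day 3. TRAP activity was read as conversion of 4 mmol/L α-naphthyl phosphate to α-naphthol in the presence of 2 mol/L L-tartrate, by absorbance at 405 nm.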
# MC3T3-E1 = test: Osteogenic effect on mouse MC3T3-E1 cells assessed as extracellular matrix calcification at 10 uM after 12 days by using alizarin red S dye; format: functional, cell-based; summary of the method: as §1
# RAW264.7 [5] = test: Cytotoxicity against mouse RAW264.7 cells at 10 uM after 3 days by MTT assay; format: cell-based; settings: raw264.7, 72 h; summary of the method: as §2
# [6] = Cytotoxicity against human ADSC at 10 uM after 3 days by MTT assay; settings: 72 h; summary of the method: as §2
# [7] = Selectivity ratio for osteogenic effect of 3-(4-(3-(cyclohexylamino)-2-hydroxypropoxy)phenyl)-7-methoxy-4H-chromen-4-one on MC3T3-E1 cells to osteogenic effect of ipriflavone on MC3T3-E1 cells; format: functional, Mus musculus
compound,measurement,setting,value
COc1ccc(-c2coc3cc(OCC4CO4)ccc3c2=O)cc1OC (stereo not given),Activity,MADS,Active
same,Selectivity ratio,[1],10
same,Activity,[2],Non-toxic
same,Activity,D1,Active
same,Activity,[3],60%
same,IC50,RAW264.7 [4],0.56 µM
same,EC50,RAW264.7 [4],0.56 µM
same,Activity,MC3T3-E1,Active
same,Activity,RAW264.7 [5],Non-toxic
COc1ccc2c(=O)c(-c3ccc(OCC4CO4)cc3)coc2c1 (stereo not given),IC50,RAW264.7 [4],6.39 µM
CC(C)Oc1ccc2c(=O)c(-c3ccccc3)coc2c1 [IPRIFLAVONE],Activity,MADS,Active
same,Activity,[6],Non-toxic
COc1ccc(-c2coc3cc(OCC(O)CNC4CCCCC4)ccc3c2=O)cc1OC (stereo not given),IC50,RAW264.7 [4],4.17 µM
COc1ccc2c(=O)c(-c3ccc(OCC(O)CNC4CC4)cc3)coc2c1 (stereo not given),IC50,RAW264.7 [4],4.85 µM
COc1ccc2c(=O)c(-c3ccc(OCC(O)CNC4CCCCC4)cc3)coc2c1 (stereo not given),Activity,MADS,Active
same,Activity,[6],Non-toxic
same,Activity,[2],Non-toxic
same,Activity,D1,Active
same,EC50,RAW264.7 [4],2.28 µM
same,Activity,MC3T3-E1,Active
same,Activity,RAW264.7 [5],Non-toxic
same,Selectivity ratio,[7],10
O=c1cc(-c2ccccc2)oc2cc(O)c(O)c(O)c12 [BAICALEIN],IC50,RAW264.7 [4],13 µM
O=C(c1ccc(OCCN2CCCCC2)cc1)c1c(-c2ccc(O)cc2)sc2cc(O)ccc12 [RALOXIFENE],Activity,MADS,Active
same,Activity,[6],Non-toxic
